Measured values reported in ChEMBL document CHEMBL1133100, “Design and synthesis of Cyclopenta[g]quinazoline-based antifolates as inhibitors of thymidylate synthase and potential antitumor agents(,)” (J Med Chem, 2000).

How the values were obtained:
[1] = molecular target: T1, Thymidylate synthase (Mus musculus, UniProt P07607); assay: Compound was tested for the binding affinity against thymidylate synthase from L1210 mouse leukemia cells; value given as 2.4,1.8; type: cell-based; settings: read-out: Ki app
T1 sequence (P07607 whole entry): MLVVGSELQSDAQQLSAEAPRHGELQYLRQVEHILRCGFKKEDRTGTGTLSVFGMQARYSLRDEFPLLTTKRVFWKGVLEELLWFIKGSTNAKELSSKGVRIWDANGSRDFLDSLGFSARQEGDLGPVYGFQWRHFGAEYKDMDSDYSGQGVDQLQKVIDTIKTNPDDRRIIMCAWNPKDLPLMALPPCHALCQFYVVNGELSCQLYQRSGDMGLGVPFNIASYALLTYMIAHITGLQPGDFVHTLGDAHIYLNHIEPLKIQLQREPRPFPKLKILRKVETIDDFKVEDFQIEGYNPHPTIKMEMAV
Summary of the method: (§1)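 Enzyme source was partially purified thymidylate synthase from L1210 mouse leukemia cells that overproduce TS through TS gene amplification. Apparent Ki was determined alongside the control CB3717 in each experiment. The test Kiapp/CB3717 Kiapp ratio was multiplied by the mean CB3717 Kiapp across experiments to allow comparison between experiments.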

[2] = system: L1210; assay: Compound was tested for the inhibition of L1210:1565 cell growth in mouse; value given as 3.5,4.1; type: functional, cell-based
[3] = system: L1210; assay: Compound was tested for the inhibition of L1210 cell growth in mouse; value given as 1.7,2.0; type: functional, cell-based
[4] = system: L1210; assay: Compound was tested for the inhibition of L1210: 1565 cell growth in mouse.; type: functional, cell-based
[5] = molecular target: T1, Thymidylate synthase; assay: Binding affinity against thymidylate synthase from L1210 mouse leukemia cells; type: cell-based; settings: read-out: Ki app; summary of the method: as §1
[6] = system: L1210; assay: Compound was tested for the inhibition of L1210 cell growth in mouse.; type: functional, cell-based
[7] = system: L1210; assay: Compound was tested for the inhibition of L1210: 1565 cell growth in mouse; value given as 3.9, 3.0; type: functional, cell-based
[8] = system: L1210; assay: Compound was tested for the inhibition of L1210 cell growth in mouse; value given as 7.2, 7.2; type: functional, cell-based
[9] = molecular target: T1, Thymidylate synthase; assay: Compound was tested for the binding affinity against thymidylate synthase from L1210 mouse leukemia cells; value given as 0.9, 2.0; type: cell-based; settings: read-out: Ki app; summary of the method: as §1
[10] = system: L1210; assay: Compound was tested for the inhibition of L1210 cell growth in mouse; Value was given as 2.3,1.8.; type: functional, cell-based
[11] = system: L1210; assay: Compound was tested for the inhibition of L1210: 1565 cell growth in mouse; value given as 8.2, 7.8; type: functional, cell-based
[12] = system: L1210; assay: Compound was tested for the inhibition of L1210: 1565 cell growth in mouse; value given as 3.6, 2.7; type: functional, cell-based
[13] = system: L1210; assay: Compound was tested for the inhibition of L1210: 1565 cell growth in mouse; value given as 1.2, 1.6; type: functional, cell-based
[14] = system: L1210; assay: Compound was tested for the inhibition of L1210: 1565 cell growth in mouse; Value given as 1.3,0.84; type: functional, cell-based

SMILES | IC50 [4] [nM] | Ki [5] [nM] | IC50 [6] [nM] | also measured
C#CCN(c1ccc(C(=O)N[C@@H](CCc2nnnn2CC(=O)O)C(=O)O)cc1)C1CCc2cc3nc(C)nc(O)c3cc21 (some centres not stated) | – | – | – | Ki [1]: 2.4 nM; IC50 [2]: 4.1 µM; IC50 [3]: 2000 nM
C#CCN(c1ccc(C(=O)N[C@@H](CCC(=O)N[C@H](CCC(=O)O)C(=O)O)C(=O)O)cc1)C1CCc2cc3nc(C)nc(O)c3cc21 (some centres not stated) | 2200 | 0.42 | 300 | –
C#CCN(c1ccc(C(=O)N[C@@H](CCC(=O)N[C@@H](CCc2nnnn2CC(=O)O)C(=O)O)C(=O)O)cc1)C1CCc2cc3nc(C)nc(O)c3cc21 (some centres not stated) | – | 0.26 | – | IC50 [7]: 3.9 µM; IC50 [8]: 7.2 µM
C#CCN(Cc1cc2c(O)nc(C)nc2cc1C)c1ccc(C(=O)N[C@@H](CCC(=O)N[C@H](CCC(=O)O)C(=O)O)C(=O)O)cc1 | 14000 | 2 | 220 | –
C#CCN(c1ccc(C(=O)N[C@@H](CCc2nnnn2CCCC(=O)O)C(=O)O)cc1)C1CCc2cc3nc(C)nc(O)c3cc21 (some centres not stated) | 2300 | – | 2700 | Ki [9]: 2 nM
C#CCN(c1ccc(C(=O)N[C@@H](CCC(=O)N(C)[C@H](CCC(=O)O)C(=O)O)C(=O)O)cc1)C1CCc2cc3nc(C)nc(O)c3cc21 (some centres not stated) | 4400 | 0.78 | – | IC50 [10]: 2300 nM
C#CCN(c1ccc(C(=O)N[C@@H](CCC(=O)N[C@H](C)C(=O)NS(=O)(=O)c2ccccc2)C(=O)O)cc1)C1CCc2cc3nc(C)nc(O)c3cc21 (some centres not stated) | – | 2.4 | 1900 | IC50 [11]: 8.2 µM
C#CCN(c1ccc(C(=O)N[C@@H](CCc2nnn(CC(=O)O)n2)C(=O)O)cc1)C1CCc2cc3nc(C)nc(O)c3cc21 (some centres not stated) | – | 1.7 | 180 | IC50 [14]: 1300 nM

Second part, led by results:

IC50 [4] [nM] | Ki [5] [nM] | IC50 [6] [nM] | SMILES | also measured
13000 | 2.2 | 19000 | C#CCN(c1ccc(C(=O)N[C@@H](CCc2nnnn2CC(=O)N[C@H](C)C(=O)O)C(=O)O)cc1)C1CCc2cc3nc(C)nc(O)c3cc21 (some centres not stated) | –
680 | 0.78 | 490 | C#CCN(c1ccc(C(=O)N[C@@H](CCCS(=O)(=O)c2nnc[nH]2)C(=O)O)cc1)C1CCc2cc3nc(C)[nH]c(=O)c3cc21 (some centres not stated) | –
– | 2.6 | 440 | C#CCN(c1ccc(C(=O)N[C@@H](CCC(=O)N[C@H](CCC)c2nnn[nH]2)C(=O)O)cc1)C1CCc2cc3nc(C)[nH]c(=O)c3cc21 (some centres not stated) | IC50 [12]: 3.6 µM
1400 | 1.1 | 420 | C#CCN(c1ccc(C(=O)N[C@@H](CCC(=O)N[C@H](C)C(=O)O)C(=O)O)cc1)C1CCc2cc3nc(C)nc(O)c3cc21 (some centres not stated) | –
– | 2.2 | 640 | C#CCN(c1ccc(C(=O)N[C@@H](CCC(=O)N[C@H](C)c2nnn[nH]2)C(=O)O)cc1)C1CCc2cc3nc(C)[nH]c(=O)c3cc21 (some centres not stated) | IC50 [13]: 1600 nM
1300 | 0.2 | 1500 | C#CCN(c1ccc(C(=O)N[C@@H](CCC(=O)N[C@H](CCC(=O)O)c2nnn[nH]2)C(=O)O)cc1)C1CCc2cc3nc(C)[nH]c(=O)c3cc21 (some centres not stated) | –
